ChEMBL document CHEMBL3414514, “Synthesis and pharmacological evaluation of novel bisindole derivatives bearing oximes moiety: identification of novel proapoptotic agents” (Eur J Med Chem, 2015)
pIC50: −log10 of the molar value. Calls of active or inactive are those of the source. No cut-off for these calls is given here.

Tests used:
T-24 [1] = experiment: Induction of apoptosis in human T24 cells assessed as late apoptotic cells at 20 uM after 24 hrs by annexin-V-FITC/propidium iodide staining-based flow cytometry (reference value: 2.08%); type: functional
T-24 [2] = experiment: Induction of apoptosis in human T24 cells assessed as viable cells at 20 uM after 24 hrs by annexin-V-FITC/propidium iodide staining-based flow cytometry (reference value: 93.5%); type: functional; conditions: T-24, 24 h, read-out: Activity
T-24 [3] = experiment: Induction of apoptosis in human T24 cells assessed as increase in intracellular ROS level at 5 to 20 uM after 24 hrs by DCFH/DA staining-based fluorescence microscopic analysis; type: functional, cell-based
[4] = Induction of apoptosis in human T24 cells assessed as cytC upregulation after 24 hrs by qRT-PCR analysis; type: functional, cell-based; conditions: T-24
In short: (§1)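 T24 cells treated at […] for 24 h before RNA extraction. SYBR Green qRT-PCR with 500 nM primers: 2 min at 50 C, 10 min at 95 C, then 40 cycles of 15 s at 95 C and 1 min at 60 C. Expression by the ΔCt method against actin, normalized to untreated cells; run in triplicate.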

[5] = Induction of apoptosis in human T24 cells assessed as AIF upregulation after 24 hrs by qRT-PCR analysis; type: functional, cell-based; conditions: T-24; in short: as §1
[6] = Induction of apoptosis in human T24 cells assessed as AIF upregulation at IC50 after 24 hrs by qRT-PCR analysis relative to control; type: functional, cell-based; conditions: T-24
[7] = Induction of apoptosis in human T24 cells assessed as caspase-3 upregulation at IC50 after 24 hrs by qRT-PCR analysis relative to control; type: functional, cell-based; conditions: T-24
T-24 [8] = experiment: Induction of apoptosis in human T24 cells assessed as increase in Bax protein expression after 6 to 24 hrs by Western blotting analysis; type: functional, cell-based
T-24 [9] = experiment: Induction of apoptosis in human T24 cells assessed as increase in caspase-3 protein expression at 20 uM after 6 to 24 hrs by Western blotting analysis; type: functional, cell-based
T-24 [10] = experiment: Induction of apoptosis in human T24 cells assessed as increase in caspase-7 protein expression at 20 uM after 6 to 24 hrs by Western blotting analysis; type: functional, cell-based
[11] = Cell cycle arrest in human T24 cells assessed as accumulation at G1 phase at 5 uM after 48 hrs by Rnase A/propidium iodide staining-based flow cytometry (reference value: 34.43%); type: functional; conditions: T-24
In short: (§2)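 T24 cells exposed to […] for 48 h, washed with ice-cold PBS, then fixed and permeabilized overnight in ice-cold 70% ethanol. RNase A (100 mg/mL) treatment at 37 C for 30 min, then PI staining (1 mg/mL) in the dark at 4 C for 30 min. Flow cytometry gave the percentage of cells in G1, S and G2 phase.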

[12] = Cell cycle arrest in human T24 cells assessed as accumulation at G2 phase at 5 uM after 48 hrs by Rnase A/propidium iodide staining-based flow cytometry (reference value: 3.58%); type: functional; conditions: T-24; in short: as §2
[13] = Cell cycle arrest in human T24 cells assessed as accumulation at G1 phase at 10 uM after 48 hrs by Rnase A/propidium iodide staining-based flow cytometry (reference value: 34.43%); type: functional; conditions: T-24; in short: as §2
[14] = Cell cycle arrest in human T24 cells assessed as reduction in Cyclin D1 level after 24 hrs by Western blotting analysis; type: functional, cell-based; conditions: T-24
In short: (§3)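 T24 cells treated at […] for 24 h and lysed in ice-cold RIPA buffer with protease inhibitors and NaF. Protein measured by Bradford; 30 micrograms per lane run on 12% SDS-PAGE and transferred to PVDF. Blocked 2 h at room temperature, primary antibody overnight at 4 C, HRP secondary (1:2000) 1 h, chemiluminescence detection.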

[15] = Cell cycle arrest in human T24 cells assessed as increase in p16 level after 24 hrs by Western blotting analysis; type: functional, cell-based; conditions: T-24; in short: as §3
[16] = Cell cycle arrest in human T24 cells assessed as increase in p21 level after 24 hrs by Western blotting analysis; type: functional, cell-based; conditions: T-24; in short: as §3
[17] = Cell cycle arrest in human T24 cells assessed as increase in p27 level after 24 hrs by Western blotting analysis; type: functional, cell-based; conditions: T-24; in short: as §3
MGC-803 = experiment: Cytotoxicity against human MGC803 cells after 2 days by MTT assay; type: functional, cell-based; conditions: MGC-803, 48 h
In short: (§4)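 Cells grown in medium with 10% heat-inactivated FBS at 37 C under 5% CO2. Compounds dissolved in medium with 1% DMSO; controls received 1% DMSO. After 2 days, MTT (10 mg/mL) added for 4 h, formazan dissolved in DMSO and absorbance read at 570/630 nm. Survival taken relative to negative control; IC50 by Bliss method (n = 5), at least three independent experiments.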

NCI-H460 = experiment: Cytotoxicity against human NCI-H460 cells after 2 days by MTT assay; type: functional, cell-based; conditions: NCI-H460, 48 h; in short: as §4
T-24 [18] = experiment: Induction of apoptosis in human T24 cells assessed as fragmented nuclei after 24 hrs by Hoechst 33258 staining-based fluorescence microscopic analysis relative to control; type: functional, cell-based
In short: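 T24 cells on cover slips treated at […] for 24 h; untreated cells as control. Fixed in 4% paraformaldehyde for 10 min, PBS washes, Hoechst 33258 for 5 min. Nuclei imaged by fluorescence microscopy, excitation 350 nm, emission 460 nm.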

T-24 [19] = experiment: Induction of apoptosis in human T24 cells assessed as pycnosis at 5 to 20 uM after 24 hrs by AO/EB staining-based fluorescence microscopic analysis relative to control; type: functional, cell-based
In short: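 T24 cells seeded at 5 × 10^4 cells/mL on cover slips. Medium was replaced with fresh medium containing 10% FBS and compound at 5, 10 or 20 µM for 24 h. Cover slips were inverted onto AO/EB stain and viewed by fluorescence microscopy. Live cells score uniform green, early apoptotic green-yellow, late apoptotic orange, and necrotic orange without condensed chromatin. Untreated cells served as control.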

T-24 [20] = experiment: Induction of apoptosis in human T24 cells assessed as early apoptotic cells at 5 uM after 24 hrs by annexin-V-FITC/propidium iodide staining-based flow cytometry (reference value: 2.74%); type: functional
T-24 [21] = experiment: Induction of apoptosis in human T24 cells assessed as late apoptotic cells at 5 uM after 24 hrs by annexin-V-FITC/propidium iodide staining-based flow cytometry (reference value: 2.08%); type: functional
T-24 [22] = experiment: Induction of apoptosis in human T24 cells assessed as viable cells at 5 uM after 24 hrs by annexin-V-FITC/propidium iodide staining-based flow cytometry (reference value: 93.5%); type: functional; conditions: T-24, 24 h, read-out: Activity
T-24 [23] = experiment: Induction of apoptosis in human T24 cells assessed as late apoptotic cells at 10 uM after 24 hrs by annexin-V-FITC/propidium iodide staining-based flow cytometry (reference value: 2.08%); type: functional
T-24 [24] = experiment: Induction of apoptosis in human T24 cells assessed as viable cells at 10 uM after 24 hrs by annexin-V-FITC/propidium iodide staining-based flow cytometry (reference value: 93.5%); type: functional; conditions: T-24, 24 h, read-out: Activity

**Q.** With COc1ccc2c(c1)/C(=N\O)C(c1c[nH]c3ccc(OC)cc13)=N2 as the molecule, how does the Activity (T-24 [1]) read?
**A.** Its Activity is 7.13%.

**Q.** And the viability at 20 µM (T-24 [2])?
**A.** Its viability at 20 µM is 58.1%.

**Q.** What about the Activity (T-24 [3]) of the same molecule?
**A.** The Activity was “Active”.

**Q.** And the Activity [4]?
**A.** Its Activity is “Dose-dependent effect”.

**Q.** What about the Activity [5] of the same molecule?
**A.** Its Activity is “Dose-dependent effect”.

**Q.** What about the fold change (FC) [6] of the same molecule?
**A.** The fold change (FC) was 4.47.

**Q.** What about the fold change (FC) [7] of the same molecule?
**A.** The fold change (FC) was 24.8.

**Q.** And the Activity (T-24 [8])?
**A.** Its Activity is “Dose-dependent effect”.

**Q.** And the Activity (T-24 [9])?
**A.** Its Activity is “Active”.

**Q.** And the Activity (T-24 [10])?
**A.** Its Activity is “Active”.

**Q.** And the Activity [11]?
**A.** The Activity was 45%.

**Q.** And the Activity [12]?
**A.** Its Activity is 3.11%.

**Q.** What about the Activity [13] of the same molecule?
**A.** Its Activity is 57%.

**Q.** And the Activity [14]?
**A.** Its Activity is “Dose-dependent effect”.

**Q.** And the Activity [15]?
**A.** Its Activity is “Dose-dependent effect”.

**Q.** What about the Activity [16] of the same molecule?
**A.** Its Activity is “Dose-dependent effect”.

**Q.** And the Activity [17]?
**A.** Its Activity is “Dose-dependent effect”.

**Q.** What about the pIC50 (MGC-803) of the same molecule?
**A.** The pIC50 was 5.12.

**Q.** What about the pIC50 (NCI-H460) of the same molecule?
**A.** The pIC50 was 5.01.

**Q.** What about the Activity (T-24 [18]) of the same molecule?
**A.** The Activity was “Dose-dependent effect”.

**Q.** What about the Activity (T-24 [19]) of the same molecule?
**A.** Its Activity is “Active”.

**Q.** And the Activity (T-24 [20])?
**A.** The Activity was 6.89%.

**Q.** What about the Activity (T-24 [21]) of the same molecule?
**A.** Its Activity is 6.03%.

**Q.** And the viability at 5 µM (T-24 [22])?
**A.** The viability at 5 µM was 85.9%.

**Q.** And the Activity (T-24 [23])?
**A.** Its Activity is 7.06%.

**Q.** What about the viability at 10 µM (T-24 [24]) of the same molecule?
**A.** Its viability at 10 µM is 79.9%.
